The values that follow come from ChEMBL document CHEMBL1649098 (ACS Med Chem Lett, 2011).

Experiment [1] deals with T1, Fatty-acid amide hydrolase 1 (Rattus norvegicus) (UniProt P97612).
T1 sequence (whole entry): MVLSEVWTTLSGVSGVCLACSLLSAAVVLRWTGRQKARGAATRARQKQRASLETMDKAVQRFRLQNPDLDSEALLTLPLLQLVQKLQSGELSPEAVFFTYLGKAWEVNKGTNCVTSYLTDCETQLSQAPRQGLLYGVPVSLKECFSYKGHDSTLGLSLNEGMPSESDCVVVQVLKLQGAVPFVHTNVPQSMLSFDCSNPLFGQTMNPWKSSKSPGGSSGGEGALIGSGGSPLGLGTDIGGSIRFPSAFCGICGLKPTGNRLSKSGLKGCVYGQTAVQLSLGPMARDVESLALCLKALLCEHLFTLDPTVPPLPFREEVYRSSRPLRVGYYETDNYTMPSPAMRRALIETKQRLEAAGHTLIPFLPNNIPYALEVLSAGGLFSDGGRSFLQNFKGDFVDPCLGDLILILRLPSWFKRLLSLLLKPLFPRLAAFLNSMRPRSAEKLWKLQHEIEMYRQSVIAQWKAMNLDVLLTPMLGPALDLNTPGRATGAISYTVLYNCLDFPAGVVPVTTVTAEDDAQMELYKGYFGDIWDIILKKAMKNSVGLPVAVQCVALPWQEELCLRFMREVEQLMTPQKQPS
Put plainly: Irreversible inhibition of His-tagged rat FAAH N-terminal transmembrane-deleted truncated form expressed in Escherichia coli assessed as ratio of Kinact to Ki by GDH-coupled FAAH assay. A digest of the protocol:
(§1)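 Irreversible potency was measured as the second-order rate constant kinact/Ki in an enzyme-coupled FAAH assay (human or rat enzyme). Values are the average of at least two independent determinations ±SD.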

The target of experiment [2] is T2, Fatty-acid amide hydrolase 1 (Homo sapiens) (UniProt O00519).
T2 sequence (whole entry): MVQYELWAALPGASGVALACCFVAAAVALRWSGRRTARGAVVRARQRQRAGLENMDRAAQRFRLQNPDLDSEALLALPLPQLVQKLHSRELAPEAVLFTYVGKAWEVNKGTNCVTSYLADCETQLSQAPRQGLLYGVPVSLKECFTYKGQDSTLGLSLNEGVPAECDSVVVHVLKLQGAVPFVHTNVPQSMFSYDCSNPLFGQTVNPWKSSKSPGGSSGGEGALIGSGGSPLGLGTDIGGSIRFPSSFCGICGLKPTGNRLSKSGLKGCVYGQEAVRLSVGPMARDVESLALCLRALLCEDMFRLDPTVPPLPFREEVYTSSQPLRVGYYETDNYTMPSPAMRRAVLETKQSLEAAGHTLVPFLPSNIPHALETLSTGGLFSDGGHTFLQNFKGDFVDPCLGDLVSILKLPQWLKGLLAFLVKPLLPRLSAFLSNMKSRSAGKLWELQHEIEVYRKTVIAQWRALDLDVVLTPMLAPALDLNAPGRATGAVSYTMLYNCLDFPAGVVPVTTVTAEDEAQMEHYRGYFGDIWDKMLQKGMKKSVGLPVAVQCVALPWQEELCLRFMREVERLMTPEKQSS
In words: Irreversible inhibition of His-tagged human FAAH N-terminal transmembrane-deleted truncated form expressed in Escherichia coli assessed as ratio of Kinact to Ki by GDH-coupled FAAH assay. An outline of the steps: as §1

In experiment [3] the test system is Rattus norvegicus. In words: Antihyperalgesic activity in orally dosed Sprague-Dawley rat model of complete Freund's adjuvant-induced inflammatory pain model assessed as reduction in mechanical allodynia measured 4 hrs post dose. The experiment is classed as functional. A digest of the protocol:
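CFA was injected subcutaneously into the plantar surface of the rat hind paw. Oral dosing at 0.1-10 mg/kg began 5 days post-injection, once mechanical paw withdrawal threshold had fallen. Mechanical allodynia was read as paw withdrawal threshold 4 h after dosing. n=8 rats per group; significance versus vehicle-treated groups at p<0.05.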

The target of experiment [4] is T3, Cytochrome P450 3A4 (Homo sapiens, UniProt P08684). Put plainly: Inhibition of CYP3A4 uisng testosterone substrate. The experiment is classed as ADME. A digest of the protocol: (§2)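 CYP inhibition was tested in human liver microsomes with relevant probe substrates.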
For experiment [5], the target named is T3, Cytochrome P450 3A4. In words: Inhibition of CYP3A4 uisng midazolam substrate. It counts as ADME. An outline of the steps: as §2
For a further experiment, the target named is Cytochrome P450 2D6 (Homo sapiens, UniProt P10635). Put plainly: Inhibition of CYP2D6. It counts as ADME. An outline of the steps:
as §2

Experiment [6] is filed under the species Rattus norvegicus. Particulars: Sprague-Dawley, 10 mg/kg.
In experiment [7] the target is T4, Fatty-acid amide hydrolase 1 (Mus musculus) (UniProt O08914).
T4 sequence (whole entry): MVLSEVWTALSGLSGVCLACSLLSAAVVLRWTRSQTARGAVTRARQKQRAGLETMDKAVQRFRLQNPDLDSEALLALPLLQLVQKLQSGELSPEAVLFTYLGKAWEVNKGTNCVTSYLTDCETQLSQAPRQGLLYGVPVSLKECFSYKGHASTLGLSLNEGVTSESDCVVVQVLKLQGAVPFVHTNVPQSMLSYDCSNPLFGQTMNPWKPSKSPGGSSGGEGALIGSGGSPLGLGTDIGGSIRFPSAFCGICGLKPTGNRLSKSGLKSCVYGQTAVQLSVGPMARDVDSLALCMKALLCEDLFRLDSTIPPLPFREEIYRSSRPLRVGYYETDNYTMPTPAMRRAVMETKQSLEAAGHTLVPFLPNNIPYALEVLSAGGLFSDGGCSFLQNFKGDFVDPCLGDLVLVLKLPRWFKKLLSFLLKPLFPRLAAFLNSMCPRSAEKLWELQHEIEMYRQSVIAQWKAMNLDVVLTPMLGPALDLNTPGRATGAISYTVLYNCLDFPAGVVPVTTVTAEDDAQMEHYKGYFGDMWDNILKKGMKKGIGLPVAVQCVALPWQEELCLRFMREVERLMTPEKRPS
In words: Inhibition of FAAH in mouse brain membrane proteomes at 10 uM by competitive activity based protein profiling. The experiment is classed as cell membranes. An outline of the steps:
(§3)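 Competitive activity-based protein profiling used human and mouse brain membrane and soluble liver proteomes. Each was treated with compound at 10 or 100 μM or with DMSO, then labelled with FP-rhodamine. Serine hydrolases were resolved on fluorescent gels. Enzymes with reduced labelling intensity in the presence of inhibitor were scored as targets.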

The species entered for a further experiment is Mus musculus. In words: Inhibition of fluorophosphonate-reactive 55/65 kDa serine proteases in mouse liver soluble proteomes at 100 uM by competitive activity based protein profiling. A digest of the protocol: (§4)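 Competitive activity-based protein profiling of human or mouse liver soluble proteome. Proteome was treated with inhibitor at 10 or 100 μM, or DMSO, then labelled with FP-rhodamine. Serine hydrolases were resolved on gel and read by fluorescent gel imaging. Bands with reduced labelling intensity in the presence of inhibitor were scored as targets.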

The target in experiment [8] is T4, Fatty-acid amide hydrolase 1 (Mus musculus). In words: Inhibition of FAAH in mouse brain membrane proteomes at 100 uM by competitive activity based protein profiling. It counts as cell membranes. An outline of the steps:
as §3

The target in experiment [9] is T2, Fatty-acid amide hydrolase 1 (Homo sapiens). As to conditions: 10 uM.
The next experiment is filed under the species Homo sapiens. In words: Inhibition of fluorophosphonate-reactive 55/65 kDa serine proteases in human liver soluble proteomes at 100 uM by competitive activity based protein profiling. An outline of the steps:
as §4

The target in experiment [10] is T2, Fatty-acid amide hydrolase 1 (Homo sapiens). As to conditions: 100 uM.

Each structure is given as a SMILES string. The source made the active and inactive calls. Some results are limits rather than exact numbers.

Cytochrome P450 2D6, sequence (P10635 whole entry): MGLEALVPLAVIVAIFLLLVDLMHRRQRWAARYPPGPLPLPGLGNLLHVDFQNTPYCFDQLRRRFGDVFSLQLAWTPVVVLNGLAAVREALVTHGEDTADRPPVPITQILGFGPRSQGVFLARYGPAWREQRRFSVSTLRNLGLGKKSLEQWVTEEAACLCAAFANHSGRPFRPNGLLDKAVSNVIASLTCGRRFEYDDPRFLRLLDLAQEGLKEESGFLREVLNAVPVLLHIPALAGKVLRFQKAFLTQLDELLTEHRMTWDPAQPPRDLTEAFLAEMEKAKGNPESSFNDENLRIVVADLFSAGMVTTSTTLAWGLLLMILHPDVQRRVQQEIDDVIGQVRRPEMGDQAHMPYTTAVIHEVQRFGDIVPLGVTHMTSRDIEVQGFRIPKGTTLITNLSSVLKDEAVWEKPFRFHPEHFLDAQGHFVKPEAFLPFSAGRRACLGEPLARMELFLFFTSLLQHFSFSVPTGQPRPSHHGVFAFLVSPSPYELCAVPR
T3 sequence (P08684 whole entry): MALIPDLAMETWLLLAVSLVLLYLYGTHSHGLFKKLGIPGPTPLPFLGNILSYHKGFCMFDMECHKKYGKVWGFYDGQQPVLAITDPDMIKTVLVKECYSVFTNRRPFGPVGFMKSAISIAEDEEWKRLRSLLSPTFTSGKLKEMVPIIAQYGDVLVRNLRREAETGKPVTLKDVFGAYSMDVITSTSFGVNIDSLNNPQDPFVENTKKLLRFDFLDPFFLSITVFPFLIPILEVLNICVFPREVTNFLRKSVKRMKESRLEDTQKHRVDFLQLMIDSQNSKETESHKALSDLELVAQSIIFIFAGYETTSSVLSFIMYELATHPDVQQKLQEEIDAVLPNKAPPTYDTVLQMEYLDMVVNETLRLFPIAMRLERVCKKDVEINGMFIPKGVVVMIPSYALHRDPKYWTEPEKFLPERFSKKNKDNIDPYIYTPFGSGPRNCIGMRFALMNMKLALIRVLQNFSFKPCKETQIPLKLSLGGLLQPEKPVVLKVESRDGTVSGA

Regarding `Cc1cccnc1Oc1cccc(C=C2CCN(C(=O)Nc3cccnn3)CC2)c1`, the results for the Ratio in experiment [1] and in experiment [2] were 256 M⁻¹ s⁻¹ and 2200 M⁻¹ s⁻¹, respectively.
`O=C(Nc1cccnc1)N1CCC/C(=C/c2cccc(Oc3ccc(C(F)(F)F)cn3)c2)C1`: the Ratio in [1] turned out to be 22 M⁻¹ s⁻¹; in experiment [2] it was 35 M⁻¹ s⁻¹.
Regarding `Cc1ccc(Oc2cccc(C=C3CCN(C(=O)Nc4cccnn4)CC3)c2)nc1`, the Ratio in experiment [1] is 5530 M⁻¹ s⁻¹; in experiment [2], 21500 M⁻¹ s⁻¹.
In the case of `O=C(Nc1cccnc1)N1CCC(Cc2cccc(Oc3ccc(C(F)(F)F)cn3)c2)CC1`, the MED in the experiment with Rattus norvegicus [3] amounted to 3 mg/kg.
As for `COc1ccc(NC(=O)N2CCC(=Cc3cccc(Oc4ccc(C(F)(F)F)cn4)c3)CC2)cn1`, the Ratio in [1] is 11400 M⁻¹ s⁻¹; in [2], 16000 M⁻¹ s⁻¹.
In the case of `O=C(Nc1noc2ccccc12)N1CCC(=Cc2cccc(Oc3ccc(C(F)(F)F)cn3)c2)CC1`, the results for the Ratio in [1] and in [2] were 30200 M⁻¹ s⁻¹ and 3930 M⁻¹ s⁻¹, respectively.
`O=C(Nc1ccccc1)N1CCC(=Cc2cccc(Oc3ccc(C(F)(F)F)cn3)c2)CC1`: the Ratio in experiment [1] came to 584 M⁻¹ s⁻¹; in experiment [2], 4800 M⁻¹ s⁻¹.
With `Cc1ccc(NC(=O)N2CCC(=Cc3cccc(Oc4ccc(C(F)(F)F)cn4)c3)CC2)cn1`, the Ratio is 5210 M⁻¹ s⁻¹ in experiment [1] and 13100 M⁻¹ s⁻¹ in [2]. The IC50 is 3 µM at Cytochrome P450 3A4 [4], 11.8 µM at Cytochrome P450 3A4 [5] and 1.6 µM against Cytochrome P450 2D6.
On to `Cc1cccc(Oc2cccc(C=C3CCN(C(=O)Nc4cccnn4)CC3)c2)n1`, for which the figures for the Ratio in [1] and in experiment [2] were 586 M⁻¹ s⁻¹ and 1090 M⁻¹ s⁻¹, respectively.
As to `CCOc1ccc(Oc2cccc(C=C3CCN(C(=O)Nc4cccnn4)CC3)c2)nc1`, the values for the Ratio in experiment [1] and in experiment [2] were 11700 M⁻¹ s⁻¹ and 9230 M⁻¹ s⁻¹, respectively.
Regarding `O=C(Nc1cccnc1)N1CCC(Cc2cccc(Oc3ccc(C(F)(F)F)cn3)c2)C1` (centres undefined), the Ratio in [2] came out at 88 M⁻¹ s⁻¹.
Take `COc1ccc2cc([C@H](C)C(=O)O)ccc2c1`: the inhibition entry in the experiment listed under Rattus norvegicus [6] was “Active”.
For the compound `NC(=O)c1cccc(-c2cccc(OC(=O)NC3CCCCC3)c2)c1`, the inhibition result (in experiment [7]; in the experiment listed under Mus musculus; in experiment [8]; in [9]; in the experiment filed under Homo sapiens; in experiment [10]) was “Active” throughout.
On to `O=C(Nc1cccnn1)N1CCC(=Cc2cccc(Oc3ccccc3)c2)CC1`, for which the Ratio was 1900 M⁻¹ s⁻¹ in experiment [1] and 1530 M⁻¹ s⁻¹ in experiment [2].
On to `O=C(Nc1cccnc1)N1CCC(=Cc2cccc(Oc3ccc(C(F)(F)F)cn3)c2)CC1`, for which the Ratio in experiment [1] was found to be 15100 M⁻¹ s⁻¹; in [2] it was 21600 M⁻¹ s⁻¹. Further, the IC50 came to 0.8 µM on Cytochrome P450 3A4 [4], 4.3 µM against Cytochrome P450 3A4 [5] and 1.4 µM at Cytochrome P450 2D6.
As for `O=C(Nc1cccnc1)N1CC/C(=C/c2cccc(Oc3ccc(C(F)(F)F)cn3)c2)C1`, the Ratio in experiment [2] is less than 16 M⁻¹ s⁻¹.
As for `O=C(Nc1cccnn1)N1CCC(=Cc2cccc(Oc3ccc(C(F)(F)F)cc3)c2)CC1`, the Ratio in experiment [1] worked out at 22900 M⁻¹ s⁻¹; in [2], 18900 M⁻¹ s⁻¹.
Turning to `O=C(Nc1cccnn1)N1CCC(=Cc2cccc(Oc3ccc(C(F)(F)F)nc3)c2)CC1`, the Ratio in experiment [1] came out at 2020 M⁻¹ s⁻¹; in experiment [2], 26600 M⁻¹ s⁻¹.
As for `O=C(Nc1ccccn1)N1CCC(=Cc2cccc(Oc3ccc(C(F)(F)F)cn3)c2)CC1`, the Ratio was 563 M⁻¹ s⁻¹ in [1] and 6090 M⁻¹ s⁻¹ in [2].
As for `Cc1ccnc(Oc2cccc(C=C3CCN(C(=O)Nc4cccnn4)CC3)c2)c1`, the Ratio in [2] came out at 1580 M⁻¹ s⁻¹.
For the compound `O=C(Nc1cccnc1)N1CC(=Cc2cccc(Oc3ccc(C(F)(F)F)cn3)c2)C1`, the Ratio came to 173 M⁻¹ s⁻¹ in experiment [1] and 298 M⁻¹ s⁻¹ in experiment [2].
For the compound `O=C(Nc1cnccn1)N1CCC(=Cc2cccc(Oc3ccc(C(F)(F)F)cn3)c2)CC1`, the Ratio in [1] amounted to 23700 M⁻¹ s⁻¹; in experiment [2] it was 42600 M⁻¹ s⁻¹. Also, the IC50 against Cytochrome P450 3A4 [4] is 23.5 µM; at Cytochrome P450 3A4 [5], 30 µM; against Cytochrome P450 2D6, 25.1 µM.
As for `O=C(Nc1cccnc1)N1CCC/C(=C\c2cccc(Oc3ccc(C(F)(F)F)cn3)c2)C1`, the Ratio in experiment [1] is 233 M⁻¹ s⁻¹; in experiment [2], 1150 M⁻¹ s⁻¹.
On to `Cc1noc(NC(=O)N2CCC(=Cc3cccc(Oc4ccc(C(F)(F)F)cn4)c3)CC2)c1C`, for which the results for the Ratio in experiment [1] and in experiment [2] were 54400 M⁻¹ s⁻¹ and 7990 M⁻¹ s⁻¹, respectively.
On to `O=C(Nc1cccnc1)N1CC/C(=C\c2cccc(Oc3ccc(C(F)(F)F)cn3)c2)C1`, for which the Ratio in experiment [2] stood at 144 M⁻¹ s⁻¹.
Consider `O=C(Nc1cccnn1)N1CCC(=Cc2cccc(Oc3ccc(C4CC4)cn3)c2)CC1`, for which the Ratio in experiment [1] came out at 46300 M⁻¹ s⁻¹; in [2], 28800 M⁻¹ s⁻¹.

As a reminder, the IC50 is the point on the concentration scale where inhibition reaches its midpoint.
